Reference: ChEMBL document CHEMBL1131079, “Synthesis and evaluation of 2-amino-9-(3-hydroxymethyl-4-alkoxycarbonyloxybut-1-yl)purines as potential prodrugs of penciclovir” (J Med Chem, 1998)
Converted amounts (≈) assume the structure as drawn.

Legend:
Vero = experiment: Compound was tested for cytotoxicity in Vero cells (concentration required to reduce the OD value by 50% of the control); type: functional; details: Chlorocebus sabaeus
Outline: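 Vero cells (ATCC) seeded at 5 × 10³ cells/well and grown 24 h in EMEM, then exposed to a range of compound concentrations for 3 days at 37 °C, 5% CO₂. MTT added for a further 4 h, formazan dissolved in DMSO, OD read at 540 nm. CC50 is the concentration giving 50% OD reduction versus control. Quadruplicate wells, experiment repeated twice.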

Human alphaherpesvirus 1 = experiment: Compound was tested for in vitro antiviral activity against herpes viruses of type 1 (HSV-1,KOS strain) (concentration required to reduce the OD value by 50% of the virus infected control); type: functional, organism-based
Outline: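 Dye-uptake assay. Vero cells (10⁵ cells/mL) in EMEM with 5% FBS were infected with HSV-1 KOS at 100 PFU/well. After 1 h adsorption, serial 3-fold compound dilutions from 125 μM were added in quadruplicate. After 48 h at 37 °C, neutral red uptake was eluted and read at 550 nm. EC50 derived by quantal probit analysis against virus and cell controls.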

Rattus norvegicus = species on record: Rattus norvegicus; experiment: The total amount of penciclovir recovered in the urine over a 48-h period was determined by HPLC using a C18 reversed-phase column in rat.; type: ADME, organism-based; details: in vivo
Outline: (§1)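 Urine collected 48 h in metabolic cages over sodium azide, then filtered. Penciclovir quantified by C18 HPLC with a three-step phosphoric acid/MeCN gradient, UV 248 nm. Result expressed as total urinary penciclovir, % of dose.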

Mus musculus = species on record: Mus musculus; experiment: The total amount of penciclovir recovered in the urine over a 48-h period was determined by HPLC using a C18 reversed-phase column in mouse.; type: ADME, organism-based; details: in vivo; outline: as §1
[1] = Half-life by the HPLC using a C18 reversed-phase column at pH 1.2 (HC/NaCl buffer) and 37 degree C.; type: ADME; details: HCl/NaCl buffer
Outline: (§2)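 Compound at 125 μM final (from 2.5 mM stock) incubated at 37 °C in HCl/NaCl buffer pH 1.2 or sodium phosphate buffer pH 6.0, 7.4 or 8.0. Aliquots taken at intervals were diluted into 0.1 M phosphate pH 7.0 and run isocratically on a C18 column with 0.1% phosphoric acid/MeCN eluents. Half-life calculated from remaining parent concentration.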

[2] = Solubility at 20 degree C was determined by the comparison of th UV absorbance of the saturated solution of each compound at 290 nm with that of the standard curve.
[3] = Half-life by the HPLC using a C18 reversed-phase column at pH 6.0 (sodium phosphate buffer) and 37 degree C.; type: ADME; outline: as §2
[4] = Half-life by the HPLC using a C18 reversed-phase column at pH 8..0(sodium phosphate buffer) and 37 degree C.; type: ADME; outline: as §2
[5] = Half-life by the HPLC using a C18 reversed-phase column at pH 7.4(sodium phosphate buffer) and 37 degree C.; type: ADME; outline: as §2

EC50 (Human alphaherpesvirus 1) [µM] | urinary penciclovir recovery, % of dose (Rattus norvegicus) [%] | Urinary penciclovir recovery over 48 h (% of dose) (Mus musculus) [%] | half-life [1] [days] | solubility at 0.29 µM [2] [mg/mL] | half-life [3] [days] | half-life [4] [days] | half-life [5] [days] | SMILES | CC50 (Vero) [µM]
> 125 | 40 | 48 | – | – | – | – | – | CC(=O)OCC(CCn1cnc2cnc(N)nc21)COC(C)=O [FAMCICLOVIR] | > 500
> 125 | 38 | 47 | 25 | 4.2 (≈ 12 mM) | 17 | 5 | 7 | CCCCCOC(=O)OCC(CO)CCn1cnc2cnc(N)nc21 (configuration not stated) | > 500
> 125 | 34 | 51 | 29 | 68 (≈ 210 mM) | 89 | 4 | 10 | CCCOC(=O)OCC(CO)CCn1cnc2cnc(N)nc21 (configuration not stated) | > 500
> 125 | 40 | 53 | 88 | 139 (≈ 429 mM) | > 200 | 26 | 61 | CC(C)OC(=O)OCC(CO)CCn1cnc2cnc(N)nc21 (configuration not stated) | > 500

Continued, molecule first:

SMILES | EC50 (Human alphaherpesvirus 1) [µM] | urinary penciclovir recovery, % of dose (Rattus norvegicus) [%] | Urinary penciclovir recovery over 48 h (% of dose) (Mus musculus) [%] | half-life [1] [days] | solubility at 0.29 µM [2] [mg/mL] | half-life [3] [days] | half-life [4] [days] | half-life [5] [days] | CC50 (Vero) [µM]
CC(C)CCOC(=O)OCC(CO)CCn1cnc2cnc(N)nc21 (configuration not stated) | > 125 | 40 | 51 | 24 | 5.6 (≈ 15.9 mM) | 65 | 6 | 11 | 357
Nc1nc2c(ncn2CCC(CO)CO)c(=O)[nH]1 [PENCICLOVIR] | 8.65 | 9 | 3 | – | – | – | – | – | > 500
Nc1ncc2ncn(CCC3COC(=O)OC3)c2n1 | > 125 | 15 | 27 | – | – | 2.6 | 0.07 | 0.12 | > 500
CCOC(=O)OCC(CO)CCn1cnc2cnc(N)nc21 (configuration not stated) | > 125 | 40 | 50 | 35 | 20 (≈ 64.7 mM) | 112 | 3 | 7 | > 500
CCCCOC(=O)OCC(CO)CCn1cnc2cnc(N)nc21 (configuration not stated) | > 125 | 41 | 38 | 29 | 15 (≈ 44.5 mM) | 74 | 5 | 11 | > 500
COC(=O)OCC(CO)CCn1cnc2cnc(N)nc21 (configuration not stated) | > 125 | 39 | 45 | 23 | 14.1 (≈ 47.7 mM) | 18 | 0.5 | 1 | > 500
CC(C)COC(=O)OCC(CO)CCn1cnc2cnc(N)nc21 (configuration not stated) | > 125 | 37 | 38 | 28 | 1.5 (≈ 4.45 mM) | 87 | 8 | 17 | > 500
